pIC50: −log10 of the molar value.
Assays:
[1] = Inhibition of tubulin polymerization at 5 uM after 60 mins by spectrophotometry
[2] = tested on: PBMC; experiment: Inhibition of LPS-induced TNFalpha production in human PBMC preincubated 1 hr prior to LPS stimulation measured after 18 to 20 hrs by ELISA; type: functional, cell-based
Method in brief: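 PBMC were isolated by Ficoll-Hypaque density centrifugation and plated at 2 × 10⁵ cells in triplicate. Compounds in DMSO (0.25% final) were added 1 h before stimulation with LPS from S. abortus equi at 1 ng/ml. After 18–20 h at 37 °C in 5% CO₂, supernatant TNF-α was measured by ELISA. IC50 values are means of at least three determinations.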

[3] = target: Phosphodiesterase 4 (Homo sapiens, UniProt P27815+Q08499+Q07343+Q08493); experiment: Inhibition of human PDE4 expressed in U937 cells using [3H]cAMP as substrate after 30 mins; settings: u-937
Method in brief: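 PDE4 was purified from U937 human monocytic cells by gel filtration. Reactions ran in 50 mM Tris–HCl pH 7.5 with 5 mM MgCl₂, 1 µM cAMP and 10 nM [³H]-cAMP for 30 min at 30 °C. They were stopped by boiling, treated with snake venom (1 mg/ml) and separated on ion-exchange resin. Substrate consumption stayed below 15%. IC50 values are means of at least three determinations, with SEM.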

[4] = tested on: HCT-116; experiment: Cytotoxicity against human HCT116 cells assessed as reduction of [3H]thymidine incorporation after 72 hrs by scintillation counting; type: functional, cell-based
Method in brief: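 HCT-116 cells were seeded 24 h before compound and treated with serial dilutions in triplicate for 72 h at 37 °C. [³H]thymidine (1 µCi per well) was added for the last 6 h, and incorporation was read by scintillation counting. IC50 came from nonlinear sigmoidal regression (top 100%, bottom 0%, variable slope). Values are means of at least three independent determinations, with SEM from the individual IC50s.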

[5] = tested on: Plasma; experiment: Stability in human plasma assessed as formation of (E/Z)-3-(3-Ethoxy-4-methoxyphenyl)-3-(3-hydroxy-4- methoxyphenyl)acrylonitrile […] by LC-MS/MS analysis; type: ADME, cell-free; settings: 20 min
[6] = Inhibition of tubulin polymerization at 10 uM after 60 mins by spectrophotometry

SMILES | inhibition [1] [%] | IC50 [3] [nM] | Stability [5] | inhibition [6] [%] | pIC50 [2] | pIC50 [4]
COc1ccc(/C=C\c2cc(OC)c(OC)c(OC)c2)cc1O [COMBRETASTATIN A4] | 88 | > 10000 |  |  | 7.96 | 9.13
C=C(c1ccc(OC)c(O)c1)c1ccc(OC)c(OCC)c1 |  | 380 |  |  | 7.54 | 7.44
CCOc1cc(C(=CC#N)c2ccc(OC)c(OC(=O)[C@H](C)N)c2)ccc1OC.Cl |  | 69 | Unstable |  | 7.24 | 7.77
CCOc1cc(C(=CC#N)c2ccc(OC)c(OC(=O)[C@@H](N)C(C)C)c2)ccc1OC.Cl |  | 120 | Unstable |  | 7.17 | 7.66
CCOc1cc(C(=CC#N)c2ccc(OC)c(OC(=O)N(C)C)c2)ccc1OC |  | 120 |  |  | 6.62 | < 5.00
C=C(c1cc(OC)cc(OC)c1)c1ccc(OC)c(N)c1 |  | > 10000 |  |  | 6.48 | 7.89
C=C(c1ccc(OC)c(N)c1)c1ccc(OC)c(OCC)c1 |  | 680 |  |  | 6.42 | 7.42
CCOc1cc(C(=CC#N)c2ccc(NC)cc2)ccc1OC |  | 41 |  |  | 6.85 | 7.26
CC=C(c1ccc(OC)c(N)c1)c1ccc(OC)c(OCC)c1 |  | 590 |  |  | 5.55 | 6.96
CCOc1cc(C(=CC#N)c2cccc(OC)c2)ccc1OC |  | 110 |  |  | 6.64 | 6.35
CCOc1cc(C(=CC#N)c2ccc(OC)c(O)c2)ccc1OC |  | 91 |  |  | 7.36 | 7.82
COc1cc(OC)cc(C(=Cc2ccccc2)c2ccc(OC)c(O)c2)c1 |  | > 10000 |  |  | < 5.00 | < 5.00
COc1cc(C(=CC#N)c2cc(OC)c(OC)c(OC)c2)cc(OC)c1OC |  | 2400 |  |  | 6.06 | < 5.00
CCOc1cc(C(=CC#N)c2ccc(OC)c(OC)c2)ccc1OC |  | 83 |  |  | 6.74 | 6.70
COc1cc(OC)cc(C(=CC#N)c2ccccc2)c1 |  | 1900 |  |  | 5.62 | 6.01
CCOc1cc(C(=CC#N)c2ccc(S(C)(=O)=O)cc2)ccc1OC |  | 200 |  |  | 6.89 | < 5.00
CCOc1cc(C(=CC#N)c2ccc(N(C)C)cc2)ccc1OC |  | 52 |  |  | 6.89 | 7.51
CCOc1cc(C(=C(F)F)c2ccc(OC)c(O)c2)ccc1OC |  | 360 |  |  | 7.27 | 7.13
CCOc1cc(C(=CC#N)c2ccc(OC)c(C)c2)ccc1OC |  | 82 |  |  | 7.00 | 7.06
CCOc1cc(C(=CC#N)c2ccc(OC)c(-n3cccc3)c2)ccc1OC |  | 70 |  |  | 7.17 | 7.31
CCOc1cc(C(=CC#N)c2ccc(OC)c(OC(=O)CN)c2)ccc1OC.Cl |  | 49 | Unstable |  | 7.24 | 7.72
CCOc1cc(C(=CC#N)c2ccc(OC)c(F)c2)ccc1OC |  | 70 |  |  | 7.51 | 6.89
C=C(c1cc(OC)cc(OC)c1)c1ccc(OC)c(O)c1 |  | > 10000 |  |  | 5.52 | 7.68
CCOc1cc(C(=CC#N)c2ccc(OC)c(OCC)c2)ccc1OC |  | 70 |  |  | 7.32 | 6.36

Further lines, with some results ahead:

inhibition [1] [%] | IC50 [3] [nM] | Stability [5] | inhibition [6] [%] | SMILES | pIC50 [2] | pIC50 [4]
 | 1500 |  |  | CC=C(c1cc(OC)cc(OC)c1)c1ccc(OC)c(OC)c1 | 5.59 | 6.32
 | 190 |  |  | COc1ccc(C(=CC#N)c2ccc(OC)c(OC)c2)cc1 | 6.46 | 7.62
67 | 3400 |  | 88 | COc1cccc(C(=CC#N)c2cc(OC)cc(OC)c2)c1 | 6.54 | 7.82
65 | 350 |  | 84 | COc1cc(OC)cc(C(=CC#N)c2ccc(OC)c(OC)c2)c1 | 6.57 | 7.74
 | > 10000 |  |  | COc1ccc(C(=CC#N)c2cc(OC)c(OC)c(OC)c2)cc1N | 6.70 | 8.74
 | > 10000 |  |  | COc1cc(OC)cc(C(=CC(=O)O)c2ccc(OC)c(OC)c2)c1 | < 5.00 | < 5.00
 | 140 |  |  | COc1cc(OC)cc(C(=CC(C)=O)c2ccc(OC)c(OC)c2)c1 | 6.12 | < 5.00
46 | > 10000 |  | 74 | COc1cc(OC)cc(C(=CC#N)c2ccc(OC)c(NC(C)=O)c2)c1 | 7.18 | 7.04
 | 160 |  |  | COc1cccc(C(=CC#N)c2ccc(OC)c(OC)c2)c1 | 6.18 | 6.51
 | 6700 |  |  | COc1cc(OC)cc(C(=CC(N)=O)c2ccc(OC)c(OC)c2)c1 | 5.26 | < 5.00
 | 730 |  |  | COc1cc(OC)cc(/C(=C/C#N)c2ccc(OC)c(OC)c2)c1 | 6.19 | 6.96
 | 3500 |  |  | C#CC=C(c1cc(OC)cc(OC)c1)c1ccc(OC)c(OC)c1 | 5.14 | < 5.00
 | 1800 |  |  | COc1ccc(C(=CC#N)c2cc(OC)c(OC)c(OC)c2)cc1OC | 6.27 | 7.39
 | 2000 |  |  | CCC=C(c1cc(OC)cc(OC)c1)c1ccc(OC)c(OC)c1 | < 5.00 | < 5.00
 | > 10000 |  |  | CC=C(c1cc(OC)cc(OC)c1)c1ccc(OC)c(O)c1 | 6.82 | 7.52
 | 3600 |  |  | COC=C(c1cc(OC)cc(OC)c1)c1ccc(OC)c(OC)c1 | 5.20 | < 5.00
 | 1300 |  |  | COC(=O)C=C(c1cc(OC)cc(OC)c1)c1ccc(OC)c(OC)c1 | 5.27 | < 5.00
77 | 2400 |  |  | COc1cc(OC)cc(C(=CC#N)c2ccc(OC)c(O)c2)c1 | 8.92 | 8.60
 | 150 |  |  | COc1cc(OC)cc(/C(=C\C#N)c2ccc(OC)c(OC)c2)c1 | 7.03 | 7.96
 | > 10000 |  |  | COc1cc(OC)cc(C(=CCCN(C)C)c2ccc(OC)c(OC)c2)c1 | < 5.00 | < 5.00
 | 310 |  |  | COc1ccc(C(=CC#N)c2ccc(OC)c(OC)c2)cc1OC | 6.22 | 6.85
 | 2200 |  |  | C=C(c1cc(OC)cc(OC)c1)c1ccc(OC)c(OC)c1 | 5.32 | < 5.00
 | 3800 |  |  | COc1ccc(C(=CC#N)c2cc(OC)cc(OC)c2)cc1 | 6.36 | 8.92
76 | 9800 |  |  | COc1cc(OC)cc(C(=CC#N)c2ccc(OC)c(N)c2)c1 | 7.96 | 8.85

Source: ChEMBL document CHEMBL1914453, “1,1-Diarylalkenes as anticancer agents: dual inhibitors of tubulin polymerization and phosphodiesterase 4” (Bioorg Med Chem, 2011)
